Source: ChEMBL document CHEMBL2146436, “Synthesis and pharmacological investigation of azaphthalazinone human histamine H(1) receptor antagonists” (Bioorg Med Chem, 2012)

How the values were obtained:
Histamine H1 receptor [1] = molecular target: T1, Histamine H1 receptor (Homo sapiens, UniProt P35367); experiment: Antagonist activity at human H1 receptor expressed in CHO cells assessed as inhibition of calcium mobilization by FLIPR assay; format: functional, cell-based
Method in brief: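 Intact CHO cells expressing recombinant human H1 receptor were loaded with Fluo-4AM. Inhibition of agonist-induced calcium mobilisation was read in a plate-based FLIPR instrument and expressed as pKi, with the number of determinations given.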

Histamine H3 receptor = Histamine H3 receptor (Homo sapiens, UniProt Q9Y5N1); experiment: Antagonist activity at human H3 receptor expressed in CHO cells assessed as inhibition of histamine-induced GTPgamma[S] binding by scintillation proximity assay; format: functional, cell-based
Sequence of Histamine H3 receptor (Q9Y5N1 whole entry): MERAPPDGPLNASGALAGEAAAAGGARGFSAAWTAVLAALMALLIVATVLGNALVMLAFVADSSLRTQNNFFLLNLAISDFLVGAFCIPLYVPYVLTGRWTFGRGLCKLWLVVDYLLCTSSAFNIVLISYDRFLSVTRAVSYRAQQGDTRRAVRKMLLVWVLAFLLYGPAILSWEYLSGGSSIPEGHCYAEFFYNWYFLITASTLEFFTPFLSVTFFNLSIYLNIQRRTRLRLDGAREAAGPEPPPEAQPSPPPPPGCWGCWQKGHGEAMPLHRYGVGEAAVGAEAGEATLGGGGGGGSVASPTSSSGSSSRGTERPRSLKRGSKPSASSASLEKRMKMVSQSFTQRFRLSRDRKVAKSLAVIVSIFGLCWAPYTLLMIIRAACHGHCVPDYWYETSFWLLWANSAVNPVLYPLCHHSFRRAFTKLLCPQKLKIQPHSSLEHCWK

[2] = molecular target: T2, Alpha-1A adrenergic receptor (Homo sapiens, UniProt P35348); experiment: Antagonist activity at human adrenergic alpha1A receptor expressed in rat fibroblasts by plate-based calcium imaging; format: functional
T2 sequence (P35348 whole entry): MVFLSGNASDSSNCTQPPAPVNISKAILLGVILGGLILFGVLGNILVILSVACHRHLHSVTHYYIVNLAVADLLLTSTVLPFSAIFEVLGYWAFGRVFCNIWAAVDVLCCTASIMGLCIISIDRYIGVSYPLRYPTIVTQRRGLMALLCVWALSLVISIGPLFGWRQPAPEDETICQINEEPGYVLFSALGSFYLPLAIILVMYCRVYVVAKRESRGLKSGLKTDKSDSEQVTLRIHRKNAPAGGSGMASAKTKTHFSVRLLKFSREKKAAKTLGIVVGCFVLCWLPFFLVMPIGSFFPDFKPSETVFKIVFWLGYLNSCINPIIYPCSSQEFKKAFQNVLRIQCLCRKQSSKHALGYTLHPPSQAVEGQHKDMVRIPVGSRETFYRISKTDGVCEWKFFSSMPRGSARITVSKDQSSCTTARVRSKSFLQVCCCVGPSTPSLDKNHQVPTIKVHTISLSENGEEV

[3] = Lipophilicity, log D of compound at pH 7.4; format: physicochemical; conditions: buffer
[4] = molecular target: T3, Alpha-1B adrenergic receptor (Homo sapiens, UniProt P35368); experiment: Antagonist activity at human adrenergic alpha1B receptor expressed in rat fibroblasts by plate-based calcium imaging; format: functional
T3 sequence (P35368 whole entry): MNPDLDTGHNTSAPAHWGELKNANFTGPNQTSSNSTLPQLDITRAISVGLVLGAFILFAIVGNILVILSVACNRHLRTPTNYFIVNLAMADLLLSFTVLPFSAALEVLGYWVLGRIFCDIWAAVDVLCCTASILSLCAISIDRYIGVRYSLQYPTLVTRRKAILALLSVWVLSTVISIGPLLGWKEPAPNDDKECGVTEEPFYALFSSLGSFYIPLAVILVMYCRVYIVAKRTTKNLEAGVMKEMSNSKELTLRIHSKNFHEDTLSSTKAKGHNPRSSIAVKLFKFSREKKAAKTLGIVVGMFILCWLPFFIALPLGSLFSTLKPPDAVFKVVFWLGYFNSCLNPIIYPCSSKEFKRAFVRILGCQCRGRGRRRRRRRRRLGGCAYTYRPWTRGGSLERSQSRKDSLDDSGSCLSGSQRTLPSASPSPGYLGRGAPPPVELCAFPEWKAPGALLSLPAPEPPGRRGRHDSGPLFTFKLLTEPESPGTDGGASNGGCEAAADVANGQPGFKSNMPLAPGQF
Method in brief: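 Plate-based calcium imaging in intact Rat1 fibroblast cells expressing the α1B adrenoceptor. Antagonist affinity is expressed as pKi, with the number of determinations given.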

Histamine H1 receptor [5] = molecular target: T1, Histamine H1 receptor; experiment: Antagonist activity against human CHO cells H1 receptor at 100 nM after 30 mins by FLIPR assay; format: functional, cell-based; conditions: read-out: pA2 (converted)
Method in brief: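 Modified lower-throughput FLIPR assay in CHO cells expressing recombinant human H1. Histamine concentration–response curves were run without antagonist and with a single 100 nM antagonist concentration after 30 min incubation. EC50 values came from a four-parameter logistic fit. pA2 = log(DR−1) − log[B], where DR is the ratio of the EC50 with antagonist to the control EC50. Values are mean ± SEM, with SD given when n<3.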

CHO [6] = experiment: Selectivity ratio of pKi for human H3 receptor expressed in CHO cells to pKi for human adrenergic alpha1B receptor expressed in rat fibroblast; format: cell-based
Method in brief: (§1)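 Ratio of two pKi values. The H3 pKi comes from membranes of CHO cells transfected with cloned human H3, read as reduction of histamine-stimulated GTPγS binding by scintillation proximity detection. The α1A or α1B pKi comes from intact Rat1 fibroblast cells expressing that receptor, read by plate-based calcium imaging.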

[7] = molecular target: Voltage-gated inwardly rectifying potassium channel KCNH2 (Homo sapiens, UniProt Q12809); experiment: Displacement of [3H]dofetilide from human ERG
Sequence of Voltage-gated inwardly rectifying potassium channel KCNH2 (Q12809 whole entry): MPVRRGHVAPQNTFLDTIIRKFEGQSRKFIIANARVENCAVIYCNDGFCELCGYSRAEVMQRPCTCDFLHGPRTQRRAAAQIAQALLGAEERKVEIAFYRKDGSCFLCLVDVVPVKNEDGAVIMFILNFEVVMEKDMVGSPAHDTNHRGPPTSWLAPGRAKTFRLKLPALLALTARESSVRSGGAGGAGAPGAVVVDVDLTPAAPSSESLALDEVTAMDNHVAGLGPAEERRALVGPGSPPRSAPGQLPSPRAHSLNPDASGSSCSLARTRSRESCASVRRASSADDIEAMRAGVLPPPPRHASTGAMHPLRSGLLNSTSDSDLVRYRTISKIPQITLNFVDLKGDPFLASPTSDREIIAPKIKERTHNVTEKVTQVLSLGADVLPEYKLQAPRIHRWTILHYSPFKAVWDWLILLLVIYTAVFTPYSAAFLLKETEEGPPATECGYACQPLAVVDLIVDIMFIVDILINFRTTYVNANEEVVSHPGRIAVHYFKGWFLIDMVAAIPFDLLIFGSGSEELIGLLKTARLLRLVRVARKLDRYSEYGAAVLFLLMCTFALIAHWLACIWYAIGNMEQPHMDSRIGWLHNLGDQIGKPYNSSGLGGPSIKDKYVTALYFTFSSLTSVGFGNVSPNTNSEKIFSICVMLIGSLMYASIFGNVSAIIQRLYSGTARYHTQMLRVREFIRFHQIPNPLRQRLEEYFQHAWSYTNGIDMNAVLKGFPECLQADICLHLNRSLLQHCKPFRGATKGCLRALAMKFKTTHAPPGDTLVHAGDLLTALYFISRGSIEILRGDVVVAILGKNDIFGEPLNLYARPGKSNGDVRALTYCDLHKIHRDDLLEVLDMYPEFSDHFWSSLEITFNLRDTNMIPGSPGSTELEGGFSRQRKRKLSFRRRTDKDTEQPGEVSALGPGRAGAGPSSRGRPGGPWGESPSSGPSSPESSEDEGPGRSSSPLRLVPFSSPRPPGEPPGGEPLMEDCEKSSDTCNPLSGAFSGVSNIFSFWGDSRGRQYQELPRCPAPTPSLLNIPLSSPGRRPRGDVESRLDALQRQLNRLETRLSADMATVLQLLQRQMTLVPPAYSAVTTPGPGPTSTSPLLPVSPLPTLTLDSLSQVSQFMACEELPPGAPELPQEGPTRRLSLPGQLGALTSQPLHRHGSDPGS

CHO [8] = experiment: Selectivity ratio of pKi for human H3 receptor expressed in CHO cells to pKi for human H1 receptor expressed in CHO cells; format: cell-based
Method in brief: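 Ratio of two pKi values. The H3 pKi comes from membranes of CHO cells transfected with cloned human H3 receptor, read as reduction of histamine-stimulated GTPγS binding by scintillation proximity detection. The H1 pKi comes from intact CHO cells expressing recombinant human H1, read as inhibition of agonist-induced calcium mobilisation (Fluo-4AM dye, FLIPR plate-based imaging).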

CHO [9] = experiment: Selectivity ratio of pKi for human H3 receptor expressed in CHO cells to pKi for human adrenergic alpha1A receptor expressed in rat fibroblast; format: cell-based; method in brief: as §1

T1 sequence (P35367 whole entry): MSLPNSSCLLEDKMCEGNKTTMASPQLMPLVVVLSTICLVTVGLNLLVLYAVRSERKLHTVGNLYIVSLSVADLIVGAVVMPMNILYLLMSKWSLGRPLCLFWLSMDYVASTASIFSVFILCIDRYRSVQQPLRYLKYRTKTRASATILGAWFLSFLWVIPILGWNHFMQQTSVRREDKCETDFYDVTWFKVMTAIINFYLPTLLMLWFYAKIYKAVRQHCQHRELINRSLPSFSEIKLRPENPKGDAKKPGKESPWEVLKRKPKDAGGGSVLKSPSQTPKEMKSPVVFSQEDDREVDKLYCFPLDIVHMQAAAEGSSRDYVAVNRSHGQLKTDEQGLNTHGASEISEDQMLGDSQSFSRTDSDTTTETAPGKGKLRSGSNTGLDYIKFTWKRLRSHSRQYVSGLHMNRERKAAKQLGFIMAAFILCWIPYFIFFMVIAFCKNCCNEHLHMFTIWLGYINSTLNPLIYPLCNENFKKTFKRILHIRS

SMILES | Ki (Histamine H1 receptor [1]) [nM] | Ki (Histamine H3 receptor) [nM] | Ki [2] [nM] | logD [3] | Ki [4] [nM] | Kb (Histamine H1 receptor [5]) [nM] | Ratio pKi (CHO [6]) | IC50 [7] [nM] | Ratio pKi (CHO [8]) | Ratio pKi (CHO [9])
CCCCN1CCC[C@@H]1Cn1nc(Cc2ccc(Cl)cc2)c2ncccc2c1=O | 0.631 | 631 | 50.1 | 3.4 | 20 | – | – | – | – | –
CN1CCC[C@@H]1Cn1nc(Cc2ccc(Cl)cc2)c2nccnc2c1=O | 1.29 | 631 | 398 | 1.7 | 251 | 3.98 | – | – | – | –
CN1CCCC(n2nc(Cc3ccc(Cl)cc3)c3ccccc3c2=O)CC1 (centres undefined) [AZELASTINE] | – | 148 | – | 2.3 | – | – | – | – | – | –
CN1CCC[C@@H]1Cn1nc(Cc2ccc(Cl)cc2)c2ccncc2c1=O | 0.692 | 398 | 20 | 2.2 | – | 2.51 | – | – | – | –
O=c1c2ccccc2c(Cc2ccc(Cl)cc2)nn1C[C@H]1CCCN1CCCCc1ccc(OCCCN2CCCCCC2)cc1 [GSK-1004723] | – | – | – | 3.2 | – | – | – | – | – | –
COCCN1CCC[C@@H]1Cn1nc(Cc2ccc(Cl)cc2)c2cccnc2c1=O | 1 | 631 | 316 | 2.1 | 316 | 0.794 | – | – | – | –
COCCN1CCC[C@@H]1Cn1nc(Cc2ccc(Cl)cc2)c2ncccc2c1=O | 0.537 | – | 158 | 2.9 | 39.8 | – | – | – | – | –
CCCCN1CCC[C@@H]1Cn1nc(Cc2ccc(Cl)cc2)c2ccccc2c1=O | 0.912 | 437 | – | 3.1 | – | 0.0398 | – | – | – | –
CCCCN1CCC[C@@H]1Cn1nc(Cc2ccc(Cl)cc2)c2cccnc2c1=O | 0.631 | 631 | 100 | 2.8 | 100 | 0.316 | – | – | – | –
O=c1c2ccncc2c(Cc2ccc(Cl)cc2)nn1C[C@H]1CCCN1CCCCc1ccc(OCCCN2CCCCCC2)cc1 | 17.4 | 0.562 | 31.6 | – | 39.8 | 1 | 10 | 158 | 2.7 | 10

The next lines start with results.

Ki (Histamine H1 receptor [1]) [nM] | Ki (Histamine H3 receptor) [nM] | Ki [2] [nM] | logD [3] | Ki [4] [nM] | Kb (Histamine H1 receptor [5]) [nM] | SMILES | Ratio pKi (CHO [6]) | IC50 [7] [nM] | Ratio pKi (CHO [8]) | Ratio pKi (CHO [9])
0.513 | 398 | 20 | 3.3 | 12.6 | – | COCCN1CCC[C@@H]1Cn1nc(Cc2ccc(Cl)cc2)c2ccccc2c1=O | – | – | – | –
0.162 | 437 | 31.6 | 3 | 10 | 0.1 | CN1CCC[C@@H]1Cn1nc(Cc2ccc(Cl)cc2)c2ccccc2c1=O | – | – | – | –
0.316 | 316 | 200 | 2.7 | 50.1 | 0.316 | CN1CCC[C@@H]1Cn1nc(Cc2ccc(Cl)cc2)c2ncccc2c1=O | – | – | – | –
0.251 | – | – | 2.7 | 10 | 0.251 | COCCN1CCC[C@@H]1Cn1nc(Cc2ccc(Cl)cc2)c2cnccc2c1=O | – | – | – | –
0.398 | 631 | 6.31 | 3.2 | 7.94 | 0.1 | CCCCN1CCC[C@@H]1Cn1nc(Cc2ccc(Cl)cc2)c2cnccc2c1=O | 10 | 50.1 | 2.7 | 10
0.347 | 398 | 12.6 | 1.9 | – | 0.316 | CN1CCC[C@@H]1Cn1nc(Cc2ccc(Cl)cc2)c2cnccc2c1=O | – | – | – | –
0.355 | – | 631 | 1.7 | 158 | 0.501 | CN1CCC[C@@H]1Cn1nc(Cc2ccc(Cl)cc2)c2cccnc2c1=O | – | – | – | –
